Bioassay records as filed in PubChem BioAssay.
Most compounds without a hit are left out; they make up all but 2.4% or so of the library.
Cneo AK release: Cryptococcus neoformans cell lysis inducers, primary screen, AK release luminescence, single concentration; lysis activity, % at 15 µM; 0.2% of 360,000 active; C. neoformans lysis, adenylate kinase release luminescence, 4 h; normalised: neutral wells 0, clomiphene wells 100;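 active = mean lysis activity across replicates of at least 80%, whatever share of replicates individually reach that level; inactive = mean lysis activity below 80%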
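Material: C. neoformans cells | Amount: Yeast cell density of 5 × 10^6 cells/mL | Medium: Fresh YPD growth medium | Dosing: Single dose | Times: Static 4 h at 37 °C with compound, 1 h detection | Detection: AK luminescence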
miR122 inh: miR-122 Renilla sensor signal increase in Huh7, primary screen, miR-122 inhibitor project, cell-based, single point, plate reader | Huh7 miR-122 Renilla luciferase sensor, 48 h; neutral wells = 0, positive control = 100 | activation (reporter increase), % at 12.5 µM | 0.3% of 340,000 active;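 active = mean replicate activation score at least 90 and every replicate individually at or above 90; inconclusive = only one of the two criteria met; inactive = neither criterion met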;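 also: higher luciferase means less miR-122 activity so hits act as miR-122 inhibitors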
GSIS activator: GLuc luminescence reporter in INS-1E cells, primary screen for activators of glucose-dependent secretion of insulin; AID 743287, 2014; 0.61% of 370,000 active; INS-1E GLuc reporter insulin secretion, 2-3 h; activation, % at 16.6 µM;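 active = lowest replicate activation of at least 40%, so every replicate reaches that level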;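 also: 0% = median of neutral control wells and 100% = median of IBMX positive control wells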
Env fusion inh: inhibitors of HIV-1 Env-driven cell-cell fusion, primary screen, HeLa-JRFL effector, CEM21 target cells, luciferase. 1.1% of 360,000 active. inhibition, % at 12.3 µM;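 active = mean replicate inhibition score of at least 50 and every replicate individually at or above 50; inconclusive = only one of the two criteria met; inactive = mean below 50 and not all replicates reaching 50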;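 also: 0% = plate neutral controls and 100% = maraviroc near 300 nM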
Rtt109 Vps75: inhibitors of C. albicans Rtt109/Vps75 HAT, primary screen, biochemical, ThioGlo CoA-SH fluorescence, plate reader | Histone acetyltransferase RTT109 (Candida albicans (strain SC5314 / ATCC MYA-2876)), … | AID 540336, 2011 | inhibition, % at 34.9 µM | purified Rtt109/Vps75, 4 h | 0.16% of 330,000 active;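 active = inhibition of at least 50% in every replicate; inconclusive = best replicate reaches 50% inhibition but some replicates fall short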
Target sequence (Q5AAJ8 whole entry, looked up): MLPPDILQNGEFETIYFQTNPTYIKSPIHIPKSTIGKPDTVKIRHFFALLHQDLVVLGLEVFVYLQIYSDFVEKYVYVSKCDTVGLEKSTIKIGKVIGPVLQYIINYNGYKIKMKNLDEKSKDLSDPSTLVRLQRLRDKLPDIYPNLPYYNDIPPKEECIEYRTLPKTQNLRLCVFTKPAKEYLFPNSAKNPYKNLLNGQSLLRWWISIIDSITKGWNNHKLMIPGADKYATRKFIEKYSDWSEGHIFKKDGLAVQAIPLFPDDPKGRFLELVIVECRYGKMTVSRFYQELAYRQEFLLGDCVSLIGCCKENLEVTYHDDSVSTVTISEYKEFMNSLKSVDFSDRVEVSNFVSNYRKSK
dFosB act-1: activators of delta FosB homodimer, primary screen, biochemical, fluorescence polarization, TAMRA-CDK5 oligo, single point. Protein FosB (Mus musculus), P13346. 0.99% of 340,000 active. AID 493131, 2011. activation, % at 25 µM. purified delta FosB; percent of positive-control signal above neutral wells;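 active = mean activation above about 17%, with every replicate also reaching it, limit read from the data, passing the limit was not always enough; inconclusive = only one of the two conditions met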
Target sequence (P13346 whole entry, looked up): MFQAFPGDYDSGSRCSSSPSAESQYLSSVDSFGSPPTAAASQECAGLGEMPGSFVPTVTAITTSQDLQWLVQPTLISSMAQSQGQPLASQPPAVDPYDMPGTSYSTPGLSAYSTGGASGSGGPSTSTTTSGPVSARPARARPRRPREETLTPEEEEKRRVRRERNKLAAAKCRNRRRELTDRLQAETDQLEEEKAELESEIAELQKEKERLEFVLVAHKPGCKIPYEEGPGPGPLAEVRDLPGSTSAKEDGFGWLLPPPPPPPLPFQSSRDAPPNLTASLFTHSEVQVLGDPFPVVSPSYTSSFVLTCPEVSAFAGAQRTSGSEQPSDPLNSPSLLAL
dFosB act-2: activators of mouse delta FosB DNA binding, confirmation, biochemical, fluorescence polarization, TAMRA-CDK5 oligo, cherry-picked samples; shares compounds with dFosB act-1; purified delta FosB; normalised: neutral wells 0, positive control 100; activation, % at 24.9 µM; 2,400 tested, under 10 active;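 active = highest replicate activation at or above 34% and every replicate reaching that threshold; inconclusive = meets only one of the two criteria; inactive = meets neither criterion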;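 also: higher polarization means more probe DNA bound by delta FosB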
An asterisk follows results filed as active; u = inconclusive; x = no result shown; [ ] = another dose, or the depositor's remark.

SMILES	Cneo AK release	miR122 inh	GSIS activator	Env fusion inh	Rtt109 Vps75	dFosB act-1	dFosB act-2
O=C(Nc1ccccc1)Nc1snnc1C(=O)Nc1cccc(O)c1	x	x	2.3	-9.6	-6.5	57.3*	1.2
Cc1ccc(S(=O)(=O)N[C@H]2CC[C@@H](CC(=O)NCCN3CCCCC3)O[C@H]2CO)cc1	-3.3	x	20.9	-13.4[16.7 µM]	x	x	x
Oc1ccc(N=Nc2c(O)ccc3ccccc23)cc1	0.1	-1.7	-8.4	x	8.3	7.4	x
CC(/C=N/NC(=O)COc1ccccc1C)=N\NC(=O)COc1ccccc1C	0.0	-1.2	2.4	1.8	3.5	22.1*	-2.3
CCCCCCC(=O)Nc1ccc(C(=O)N/N=C/c2cccnc2)cc1	x	0.8	16.0	2.8	-2.5	9.0	x
CCC(=O)Nc1ccc2c(c1)OC[C@@H](C)N(C(=O)NC(C)C)C[C@@H](C)[C@H](OC)CN(C)C2=O	x	x	7.3	x	x	x	x
Nc1cc(C(=O)N/N=C/c2cccc([N+](=O)[O-])c2)n[nH]c1=O	7.4	1.1	5.0	-16.7	-0.8	17.5*	-1.0
O=C(Cn1cnc2c(nnn2Cc2ccccc2)c1=O)Nc1ccc2c(c1)OCCO2	-0.5	2.4	11.2	-59.4	-9.1	29.7*	-0.2
Cc1cccc(NC(=O)c2ccc(S(=O)(=O)NCc3ccco3)cc2)n1	0.8	x	-11.4	x	7.1	33.1*	0.5
CN(C)C(=O)C[C@@H]1CC[C@@H]2[C@H](COC[C@H](O)CN2CC2CC2)O1	-0.3	4.1[16.7 µM]	4.1	x	x	x	x
COc1ccc2c3c(n(C)c2c1)[C@H](CO)N(C(=O)CN1CCOCC1)CC31CCN(C(C)=O)CC1	x	x	9.4	x	x	x	x
O=C(Nc1ccc(Br)cc1)c1cccc(N2C(=O)C3C4CCC(C4)C3C2=O)c1 (configuration not stated)	1.8	9.2	-1.6	30.3	1.5	20.2*	5.6
CO[C@@H]1CN(C)C(=O)c2ccc(NC(=O)C3CCOCC3)cc2OC[C@@H](C)N(C(=O)c2ccccc2)C[C@H]1C	-0.4	x	4.8	10.6[16.7 µM]	x	x	x
CCOC(=O)c1sc(NC(=O)CCc2ccc(OC)cc2)nc1C	0.6	4.6	1.2	-10.3	-2.6	25.2*	0.5
Cc1cc(C)n(CC(O)Cn2c3ccc(Cl)cc3c3cc(Cl)ccc32)c(=O)n1 (configuration not stated)	3.1	4.6	-31.5	x	5.7	25.1*	0.8
COc1ccc(S(=O)(=O)CCc2nnc(NC(=O)c3cccs3)s2)cc1	-0.3	23.6	x	-62.9	22.8	-7.7	x
COc1ccc2c3c(n(C)c2c1)[C@H](CO)N(Cc1ccc(F)cc1)CC31CN(C)C1	x	x	-3.8	x	x	x	x
S=c1nc(NCc2cccc(Cl)c2)c2ccccc2[nH]1	0.7	58.7	-0.6	18.3	9.8	45.3*	0.4
Cc1ccc(NC(=O)c2cc(-c3ccc4c(c3)OCO4)on2)cc1	-0.9	-6.5	0.0	-23.7	-3.8	18.5*	3.4
CC1CCC(C(C)C)C(OC(=O)COC(=O)c2cccn2C)C1 (configuration not stated)	-1.0	-11.1	x	x	-11.8	-6.8	x
COC(=O)c1cccc(N2C(=O)c3ccccc3S2(=O)=O)c1	-0.2	1.7	x	6.8	1.5	0.8	x
C[C@@H]1CN([C@H](C)CO)C(=O)c2cc(-c3cccnc3)cnc2O[C@@H]1CN(C)C(=O)c1cccc(F)c1	0.4	0.5[16.7 µM]	20.1	-44.8[16.7 µM]	x	x	x
CS(=O)(=O)N(CC(=O)N/N=C/c1cc2c(cc1Br)OCO2)c1ccccc1Br	x	1.1	x	x	-6.4	26.6*	7.0
COc1ccc(CN(C)C[C@H]2Oc3ccc(NC(=O)Cc4ccccc4)cc3C(=O)N([C@H](C)CO)C[C@H]2C)cc1	1.9	3.5[16.7 µM]	-1.2	-7.8[16.7 µM]	x	x	x
O=C(N/N=C/c1cccc(O)c1)c1ccc(COc2cccc3cccnc23)cc1	x	x	0.0	-4.3	-4.7	32.6*	0.1
SMILES	Cneo AK release	miR122 inh	GSIS activator	Env fusion inh	Rtt109 Vps75	dFosB act-1	dFosB act-2
OCCNc1nc(-c2ccccc2)c2ccccc2n1	7.6	0.3	x	x	-28.7	-4.4	x
Cc1c(Cl)cccc1NC(=O)CCNC(=O)N1CC(=O)Nc2ccccc21	-4.2	10.7	1.1	8.5	-2.3	23.4*	6.5
COc1cccc(-c2ccc(C3[C@@H]4CN(C(=O)Cc5ccccc5)C[C@H]3N4)cc2)c1 (some centres not stated)	x	x	-29.3	x	x	x	x
O=C(CCN1CCCCC1)N[C@@H]1CC[C@H](CCn2cc(-c3ccc(F)cc3)nn2)O[C@H]1CO	-2.3	x	5.5	-5.9[16.7 µM]	x	x	x
O=C(N/N=C/c1ccccc1Br)c1ccc(CSc2cccc3cccnc23)cc1	-1.3	-6.3	x	-25.7	x	27.8*	5.6
CCCNC(=O)C[C@H]1C[C@@H]2c3cc(NC(=O)CN(C)C)ccc3O[C@@H]2[C@H](CO)O1	-0.8	1.5[16.7 µM]	0.0	24.3[16.7 µM]	x	x	x
C/C(=N/NC(=O)CSCc1ccc(Cl)cc1)c1cccc(NC(=O)c2ccccc2)c1	-1.0	-2.8	x	12.7	-0.7	38.5*	2.1
CCC(=O)N1CCC2(CC1)CN(Cc1ccc(Cl)cc1)[C@H](CO)c1[nH]c3cc(OC)ccc3c12	x	x	-3.0	x	x	x	x
CS(=O)(=O)N1CC2(C1)[C@H](c1ccccc1)[C@@H](CO)N2CC1CC1	x	x	13.4	x	x	x	x
CCOC(=O)c1cc(-c2ccccc2)sc1NC(=O)COC(=O)c1ccc(Cl)c(S(N)(=O)=O)c1	x	x	x	x	2.2	-2.9	x
O=C(Nc1ccc(Br)cn1)c1ccc2nccnc2c1	x	0.3	-3.7	x	3.9	43.3*	-0.1
COc1cc(NC(=O)c2cc(S(=O)(=O)N3CCCCC3)c[nH]2)cc(OC)c1	-2.0	-3.5	8.9	-13.4	-23.8	100.2*	-1.1
CCC(=O)Nc1ccc2c(c1)C(=O)N(C)[C@@H]1CC[C@@H](CC(=O)N3CCc4ccccc4C3)O[C@H]1CO2	x	11.3[16.7 µM]	3.7	2.1[16.7 µM]	x	x	x
O=C(NCC[C@@H]1CC[C@@H](NS(=O)(=O)c2ccc(F)cc2)[C@H](CO)O1)c1ccc2c(c1)OCO2	12.1	x	0.5	6.5[16.7 µM]	x	x	x
O=C(NNC(=O)c1c(O)c2ccccc2[nH]c1=O)c1ccccc1Br	-0.3	-8.3	21.9	10.9	-6.9	51.6*	0.4
CC(C)CC(NC(=O)C(Cc1ccc(OCc2ccccc2)cc1)NC(=O)OC(C)(C)C)C(N)=O (configuration not stated)	-1.4	-8.0	x	2.7	23.4	29.8*	1.0
